ChEMBL document CHEMBL3232960, “Synthesis of novel 1,2,3-triazole/isoxazole functionalized 2H-Chromene derivatives and their cytotoxic activity” (Bioorg Med Chem Lett, 2014)

Legend:
Format in all cases: functional, cell-based
[1] = tested on: DU-145; test: Cytotoxicity against human DU145 cells assessed as growth inhibition after 24 hrs by MTT assay; conditions: DU-145, 24 h
Summary of the method: (§1)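 Exponentially growing cells (A549 lung CCL-185, DU145 prostate HTB-81, HeLa cervical CCL-2, MCF7 breast HTB-22) exposed to a range of compound concentrations for 24 h; viability read by MTT. 5-Fluorouracil served as positive control. IC50 taken as concentration giving 50% drop in cell number versus untreated control cultures.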

[2] = tested on: HeLa; test: Cytotoxicity against human HeLa cells assessed as growth inhibition after 24 hrs by MTT assay; summary of the method: as §1
[3] = tested on: MCF7; test: Cytotoxicity against human MCF7 cells assessed as growth inhibition after 24 hrs by MTT assay; conditions: MCF7, 24 h; summary of the method: as §1
[4] = tested on: A549; test: Cytotoxicity against human A549 cells assessed as growth inhibition after 24 hrs by MTT assay; conditions: A549, 24 h; summary of the method: as §1

SMILES | IC50 [1] | IC50 [2] | IC50 [3] | IC50 [4]
CCOC(=O)C1=Cc2ccccc2OC1(OCc1cc(-c2ccc([N+](=O)[O-])cc2)no1)C(F)(F)F (stereo unspecified) | > 150 µM | > 150 µM | > 150 µM | > 150 µM
CCOC(=O)C1=Cc2ccccc2OC1(OCc1cc(-c2ccc(F)cc2F)no1)C(F)(F)F (stereo unspecified) | > 150 µM | > 150 µM | > 150 µM | > 150 µM
O=C(O)C1=Cc2ccccc2OC1(OCc1cc(-c2ccc3ccccc3c2)no1)C(F)(F)F (stereo unspecified) | 140 µM | > 150 µM | > 150 µM | > 150 µM
CCOC(=O)C1=Cc2ccccc2OC1(OCc1cn(-c2ccc([N+](=O)[O-])cc2)nn1)C(F)(F)F (stereo unspecified) | > 150 µM | > 150 µM | > 150 µM | > 150 µM
CCOC(=O)C1=Cc2ccccc2OC1(OCc1cn(CC(=O)Nc2ccc(C)cc2)nn1)C(F)(F)F (stereo unspecified) | > 150 µM | 67.4 µM | > 150 µM | 54.3 µM
O=C(O)C1=Cc2ccccc2OC1(OCc1cc(-c2ccc(F)cc2F)no1)C(F)(F)F (stereo unspecified) | > 150 µM | > 150 µM | > 150 µM | > 150 µM
CCCCCCCCn1cc(COC2(C(F)(F)F)Oc3ccccc3C=C2C(=O)OCC)nn1 (stereo unspecified) | > 150 µM | > 150 µM | > 150 µM | > 150 µM
O=C(O)C1=Cc2ccccc2OC1(OCc1cc(-c2ccc(F)cc2)no1)C(F)(F)F (stereo unspecified) | 168 µM | > 150 µM | 64.2 µM | > 150 µM
Cc1ccc(-c2cc(COC3(C(F)(F)F)Oc4ccccc4C=C3C(=O)O)on2)cc1 (stereo unspecified) | 41.4 µM | 33.4 µM | 30.1 µM | 51.2 µM
CCOC(=O)C1=Cc2ccccc2OC1(OCc1cn(-c2cccc(C(F)(F)F)c2)nn1)C(F)(F)F (stereo unspecified) | > 150 µM | > 150 µM | > 150 µM | > 150 µM
CCOC(=O)C1=Cc2ccccc2OC1(OCc1cn(CC(=O)Nc2ccc(OC)cc2)nn1)C(F)(F)F (stereo unspecified) | 32.7 µM | 31.9 µM | 28.1 µM | 29.4 µM
CCOC(=O)C1=Cc2ccccc2OC1(OCc1cc(-c2ccc(C)cc2)no1)C(F)(F)F (stereo unspecified) | > 150 µM | > 150 µM | > 150 µM | > 150 µM
CCOC(=O)C1=Cc2ccccc2OC1(OCc1cc(-c2ccc(OC)cc2)no1)C(F)(F)F (stereo unspecified) | > 150 µM | > 150 µM | > 150 µM | > 150 µM
O=C(O)C1=Cc2ccccc2OC1(OCc1cc(-c2ccc([N+](=O)[O-])cc2)no1)C(F)(F)F (stereo unspecified) | 100 µM | > 150 µM | > 150 µM | > 150 µM
O=C(O)C1=Cc2ccccc2OC1(OCc1cc(-c2cccc(C(F)(F)F)c2)no1)C(F)(F)F (stereo unspecified) | 155 µM | > 150 µM | > 150 µM | > 150 µM
CCOC(=O)C1=Cc2ccccc2OC1(OCc1cn(CC(=O)NC2CCCCC2)nn1)C(F)(F)F (stereo unspecified) | 10.2 µM | 11.4 µM | 12.1 µM | 9.9 µM
CCOC(=O)C1=Cc2ccccc2OC1(OCc1cc(-c2cccc(C(F)(F)F)c2)no1)C(F)(F)F (stereo unspecified) | 57.3 µM | 21.4 µM | 22.1 µM | 48.6 µM

SMILES | IC50 [1] | IC50 [2] | IC50 [3] | IC50 [4]
CCOC(=O)C1=Cc2ccccc2OC1(OCc1cn(CC(=O)Nc2ccc(I)cc2Cl)nn1)C(F)(F)F (stereo unspecified) | 24.4 µM | 26.1 µM | 28.1 µM | 22.3 µM
CCOC(=O)C1=Cc2ccccc2OC1(OCc1cc(-c2ccc(Cl)cc2)no1)C(F)(F)F (stereo unspecified) | 18.2 µM | 12.3 µM | 18.2 µM | 19.1 µM
CCOC(=O)C1=Cc2ccccc2OC1(OCc1cc(-c2ccc(F)cc2)no1)C(F)(F)F (stereo unspecified) | 53.5 µM | 42.3 µM | 48.2 µM | 35.5 µM
CCOC(=O)C1=Cc2ccccc2OC1(OCc1cn(CC(=O)Nc2cccc(Cl)c2)nn1)C(F)(F)F (stereo unspecified) | 10.1 µM | 12.3 µM | 11.6 µM | 12.8 µM
COc1ccc(-c2cc(COC3(C(F)(F)F)Oc4ccccc4C=C3C(=O)O)on2)cc1 (stereo unspecified) | 42 µM | > 150 µM | 35.2 µM | 36.2 µM
CCOC(=O)C1=Cc2ccccc2OC1(OCc1cn(-c2ccc(F)c([N+](=O)[O-])c2)nn1)C(F)(F)F (stereo unspecified) | 13.2 µM | 15.6 µM | 16.2 µM | 11.9 µM
CCOC(=O)C1=Cc2ccccc2OC1(OCc1cc(-c2ccc3ccccc3c2)no1)C(F)(F)F (stereo unspecified) | 71.8 µM | > 150 µM | 65.4 µM | > 150 µM
CCOC(=O)C1=Cc2ccccc2OC1(OCc1cn(-c2ccc(F)cc2)nn1)C(F)(F)F (stereo unspecified) | 8.9 µM | 8.4 µM | 9.1 µM | 7.3 µM
O=c1[nH]cc(F)c(=O)[nH]1 [FLUOROURACIL] | 1.9 µM | 1.8 µM | 1.8 µM | 1.9 µM
CCOC(=O)C1=Cc2ccccc2OC1(OCc1cn(CC(=O)Nc2ccccc2F)nn1)C(F)(F)F (stereo unspecified) | 33.9 µM | 49.9 µM | 42.1 µM | 50.1 µM
CCOC(=O)C1=Cc2ccccc2OC1(OCc1cn(CC(=O)Nc2cccc(F)c2)nn1)C(F)(F)F (stereo unspecified) | > 150 µM | > 150 µM | > 150 µM | > 150 µM
CCOC(=O)C1=Cc2ccccc2OC1(OCc1cn(-c2cccc(OC)c2)nn1)C(F)(F)F (stereo unspecified) | > 150 µM | > 150 µM | > 150 µM | > 150 µM
CCOC(=O)C1=Cc2ccccc2OC1(OCc1cc(-c2ccc(Br)cc2)no1)C(F)(F)F (stereo unspecified) | 71.7 µM | 52.3 µM | > 150 µM | > 150 µM
CCOC(=O)C1=Cc2ccccc2OC1(OCc1cn(CC(=O)Nc2ccccc2Br)nn1)C(F)(F)F (stereo unspecified) | > 150 µM | > 150 µM | > 150 µM | > 150 µM
CCOC(=O)C1=Cc2ccccc2OC1(OCc1cn(-c2ccc(C)cc2)nn1)C(F)(F)F (stereo unspecified) | 30.2 µM | 25.1 µM | 26.7 µM | 19.7 µM
CCOC(=O)C1=Cc2ccccc2OC1(OCc1cn(-c2ccccc2)nn1)C(F)(F)F (stereo unspecified) | > 150 µM | > 150 µM | > 150 µM | > 150 µM
CCOC(=O)C1=Cc2ccccc2OC1(OCc1cn(-c2ccc(F)c(Cl)c2)nn1)C(F)(F)F (stereo unspecified) | 21.5 µM | 22.7 µM | 25.3 µM | 26.3 µM
